Compound activity: PubChem, several laboratories
In the library only some 4% were active in any assay of this set; here they are far more common.
PHOSPHO1 inh = PubChem AID 1565; Phosphoethanolamine/phosphocholine phosphatase (Homo sapiens), Q8TCT1; recombinant PHOSPHO1, absorbance phosphatase assay; inhibition, % at 13.3 µM; 1.1% of 290,000 active; in the data active = inhibition above about 60%
KCNQ1 pot = potentiators or activators of KCNQ1 channel, primary screen, cell-based, thallium flux, high-throughput; AID 2648, 2010; CHO-K1 KCNQ1, thallium flux FluxOR fluorescence; active compounds read high; B-score at 10 µM; Potassium voltage-gated channel subfamily KQT member 1 (Homo sapiens), P51787; 0.35% of 310,000 active;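 active = fluorescence ratio B-score, a plate-corrected score, at least three library SD, with initial intensity B-score within 5 SD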
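Doses: Single concentration per compound, DMSO matched to controls | Test system: KCNQ1-transfected CHO-K1 cells | Timing: 90 min dye loading and 20 min compound exposure, both at room temperature | Measured by: Kinetic FluxOR thallium fluorescence, 10-s 1-Hz baseline, 110-s post-stimulus read | Medium: Assay buffer with matched DMSO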
KCNQ1 inh = inhibitors of human KCNQ1 channel, primary screen, cell-based, thallium flux, high-throughput. CHO-K1 KCNQ1, FluxOR thallium flux fluorescence; active compounds read high. B-score at 10 µM. Potassium voltage-gated channel subfamily KQT member 1 (Homo sapiens), P51787. 1.3% of 310,000 active;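 active = compounds whose thallium flux B-score, printed positive for inhibition, exceeds three library SD while starting fluorescence stays within three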;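 also: channel opened by potassium depolarization with thallium stimulus after 20 min compound exposure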
hERG protect = hERG rescue from dofetilide block, primary screen, cell-based, CHO-hERG, FluxOR thallium flux, dofetilide IC70 | Voltage-gated inwardly rectifying potassium channel KCNH2 (Homo sapiens), Q12809 | 0.51% of 310,000 active | activation (rescue from dofetilide block), less the hit threshold, % at 10 µM | dofetilide IC70 present;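 active = activation above the mean of controls blocked by dofetilide plus 5 SD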;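 also: thallium influx through hERG after potassium depolarization seen as dye fluorescence rise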
KCNK9 inh = KCNK9 potassium channel inhibitors, primary screen, HEK293 cells, thallium flux; AID 488922, 2010; Potassium channel subfamily K member 9 (Homo sapiens), Q9NPC2; 1.2% of 310,000 active; FluxOR thallium flux fluorescence; active compounds read low; B-score at 10 µM;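 active = ratio B-score over 3 SD below the library mean, with starting fluorescence within 5 SD of its mean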;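 also: negative B-score means less thallium flux so channel inhibition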
Target sequence (Q9NPC2 whole entry, looked up): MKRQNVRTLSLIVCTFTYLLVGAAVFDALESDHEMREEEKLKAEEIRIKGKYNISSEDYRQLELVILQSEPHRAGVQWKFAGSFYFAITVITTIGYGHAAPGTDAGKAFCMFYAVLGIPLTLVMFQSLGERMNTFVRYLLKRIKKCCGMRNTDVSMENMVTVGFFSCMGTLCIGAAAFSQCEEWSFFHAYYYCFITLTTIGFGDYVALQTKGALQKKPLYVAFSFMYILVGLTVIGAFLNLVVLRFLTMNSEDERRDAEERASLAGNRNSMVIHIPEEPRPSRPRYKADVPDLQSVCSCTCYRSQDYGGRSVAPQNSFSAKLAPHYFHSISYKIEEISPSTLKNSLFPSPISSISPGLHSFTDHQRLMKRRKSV
KCNK3 inh = human KCNK3 channel inhibitors, primary screen, CHO cells, FluxOR thallium flux, B-score | B-score at 10 µM | 0.84% of 340,000 active | FluxOR fluorescence; active compounds read low;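 active = B-score under library mean minus 4 SD, starting fluorescence ratio at most library mean plus 5 SD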;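 also: more negative B-score means stronger inhibition of thallium flux through KCNK3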
Hits are given with their value; - = inactive; . = no result shown; ! = repeats disagree.

SMILES	PHOSPHO1 inh	KCNQ1 pot	KCNQ1 inh	hERG protect	KCNK9 inh	KCNK3 inh
Cc1nc2ccc(Cl)cc2c(=O)n1-c1ccccc1Cl	-	-	-	-	-	-
Cn1ncnc2c(=O)n(C)c(=O)nc1-2	79	-	-	-	-	-
C=CCn1c(O)c(/C=C2/C=c3ccccc3=N2)c(=O)[nH]c1=S	-	-	-	35	-	-
Cc1ccc(NP(=O)(Oc2ccccc2F)Oc2ccccc2F)cc1	-	-	6	-	-	-
Oc1ccc(/C=N/NP(=S)(c2ccccc2)c2ccccc2)cc1	83	-	-	-	-	-
CCc1ccc(NP(=O)(Oc2ccccc2F)Oc2ccccc2F)cc1	-	-	-	-	-7.4	-
CN1C(=O)/C(=C\c2ccc(Br)s2)C(=O)NC1=S	-	-	-	15	-	-
c1ccc(-c2cc(-c3ccccc3)[n+](-c3ccccc3)c(-c3ccccc3)c2)cc1	-	-	13	-	-	-10
CC(C)CCOP(N)(=O)Oc1ccccc1 (stereo not given)	-	-	-	-	-	-
O=C1NC(=S)NC(=O)C1=Cc1ccc(Br)s1	-	-	-	-	-	-
C/C=C(\C)C(=O)OC1C(C)=C2C(C1OC(=O)CCCCC)C(C)(OC(C)=O)CC(OC(=O)CCC)C1(O)C2OC(=O)C1(C)O (stereo not given)	-	14	-	-	-	.
COC(=O)C1=C(c2ccc(F)cc2OCc2ccccc2)C[C@@H]2CC[C@H]1N2C(=O)NCCCOC(C)C	.	.	.	.	.	-
CNCCCc1ccccc1	-	-	-	6.5	-	-
Cc1ccc(C(O)P(=O)(Oc2ccccc2)Oc2ccccc2)cc1 (stereo not given)	.	-	-	-	-	-
CCOC(=O)c1cn2nc(OP(=S)(OCC)OCC)cc2nc1C	-	-	-	-	-	-
Ic1ccccc1CN[C@@H]1C2CCN(CC2)[C@@H]1C(c1ccccc1)c1ccccc1	.	.	.	.	.	-
COC(=O)C1C2c3ccccc3OC1(C)N=c1s/c(=C/c3cn(C)nc3C)c(=O)n12 (stereo not given)	-	-	-	-	-	-
COc1ccc2c(c1)/C(=C/c1cnc[nH]1)C(=O)N2	-	8	-	-	-	-
COc1cc(/C=N/NP(=S)(c2ccccc2)c2ccccc2)ccc1O	-	-	-	-	-	-
FC(F)(F)Oc1ccc(C2NCc3ccccc3-n3cccc32)cc1 (stereo not given)	.	-	-	-	-	-
Cn1c[n+](C)cc1C(O)c1ccccc1 (stereo not given)	96!	-	-	-	-	-
CCOP(=S)(OCC)Oc1nc(Cl)c(Cl)cc1Cl	.	.	.	.	.	-9.1
CC(=O)C1C2c3ccccc3O[C@@]1(C)N=c1s/c(=C/c3ccoc3)c(=O)n12 (stereo not given in full)	-	-	7	-	-	-
CC(C)Oc1cccc(NC(=O)c2cccn(Cc3ccc4c(c3)OC(F)(F)O4)c2=O)c1	-	-	7	-	-7.9	-
O=C1NC(=S)NC(=O)C12C(c1ccc(F)cc1)NC(=S)NC2c1ccc(F)cc1 (stereo not given)	95	-	-	-	-	-
SMILES	PHOSPHO1 inh	KCNQ1 pot	KCNQ1 inh	hERG protect	KCNK9 inh	KCNK3 inh
CCCCSC1=NN1c1nc(N)nc(C)c1CC	-	-	-	-	-	-
O=C(c1cc(F)ccc1F)C1CCCN(Cc2cc(Cl)ccc2O)C1 (stereo not given)	-	-	6	-	-	-
O=C1Nc2ccccc2/C1=C/c1cnc[nH]1	-	-	-	-	-	-
CCc1c(C)nc(N)nc1N1N=C1SCCOc1ccccc1	-	-	-	8.2	-	-
CN1C(CC(O)c2ccccc2)CCCC1CC(O)c1ccccc1 (stereo not given)	.	.	.	.	.	-
CN(C)c1ccc(-[n+]2c(-c3ccccc3)cc(-c3ccccc3)cc2-c2ccccc2)cc1	-	-	12	-	-	-9
CCOP(=S)(OCC)c1ccc(N(C)C)cc1	-	9	-	-	-	-
